{"source": "ChEMBL document CHEMBL3994633", "about": "“Exploration of phenylpropanoic acids as agonists of the free fatty acid receptor 4 (FFA4): Identification of an orally efficacious FFA4 agonist” (Bioorg Med Chem Lett, 2017)", "key": {"Rattus norvegicus [1]": {"organism": "Rattus norvegicus", "test": "Selectivity ratio of EC50 for rat FFA1 receptor to EC50 for rat FFA4 receptor"}, "[2]": {"molecular_target": "T1, Free fatty acid receptor 1 (Homo sapiens, UniProt O14842)", "T1 sequence (O14842 whole entry)": "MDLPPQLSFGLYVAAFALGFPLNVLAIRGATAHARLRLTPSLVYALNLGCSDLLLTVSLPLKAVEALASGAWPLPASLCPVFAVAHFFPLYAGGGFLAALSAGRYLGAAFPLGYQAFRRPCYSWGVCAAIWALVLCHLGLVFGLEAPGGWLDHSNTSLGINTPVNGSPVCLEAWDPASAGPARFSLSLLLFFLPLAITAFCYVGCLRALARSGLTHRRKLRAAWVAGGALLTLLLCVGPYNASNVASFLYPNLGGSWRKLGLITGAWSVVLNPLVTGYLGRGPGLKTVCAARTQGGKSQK", "test": "Agonist activity at human FFA1 receptor expressed in human U2OS cells co-expressing Galpha16 assessed as calcium mobilization by Fluo-4 dye based FLIPR assay", "format": "functional, cell-based", "conditions": "read-out: EC50", "procedure,_shortened": "(§1)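 U2OS cells transiently expressing human FFA1 or FFA4. Agonism measured from a ten-point dose-response curve with FLIPR readout, giving EC50 (nM) and efficacy (% max response). Values are means of three experiments.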"}, "Mus musculus [3]": {"tested_on": "Mus musculus", "test": "Antidiabetic activity in db/db mouse assessed as reduction in HbA1c level at 100 mg/kg, po bid after 2 weeks relative to control", "format": "functional", "set-up": "scale not given: the % may be the effect or the level left", "procedure,_shortened": "(§2)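 Fed db/db mice given vehicle or 100 mg/kg orally twice daily for 2 weeks. Blood glucose measured before treatment and after 1 and 2 weeks; HbA1c measured before and after 2 weeks.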"}, "[4]": {"test": "Oral bioavailability in C57BL/6J mouse at 10 mg/kg", "format": "ADME, organism-based", "conditions": "in vivo", "procedure,_shortened": "(§3)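 C57BL/6J mice (n = 2), single oral dose of 10 mg/kg given as a suspension in 0.5% HMPC: 0.1% Tween. Plasma Cmax and AUC (hr*ng/mL) measured; %F calculated against the IV leg.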"}, "[5]": {"test": "Clearance in C57BL/6J mouse at 4.2 mg/kg, iv", "format": "ADME, organism-based", "conditions": "in vivo", "procedure,_shortened": "(§4)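 C57BL/6J mice (n = 2) dosed intravenously at 3 or 4.2 mg/kg. Clearance (mL/min/kg) and AUC (hr*ng/mL) derived from plasma concentrations.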"}, "[6]": {"molecular_target": "T2, Free fatty acid receptor 2 (Homo sapiens, UniProt O15552)", "T2 sequence (O15552 whole entry)": "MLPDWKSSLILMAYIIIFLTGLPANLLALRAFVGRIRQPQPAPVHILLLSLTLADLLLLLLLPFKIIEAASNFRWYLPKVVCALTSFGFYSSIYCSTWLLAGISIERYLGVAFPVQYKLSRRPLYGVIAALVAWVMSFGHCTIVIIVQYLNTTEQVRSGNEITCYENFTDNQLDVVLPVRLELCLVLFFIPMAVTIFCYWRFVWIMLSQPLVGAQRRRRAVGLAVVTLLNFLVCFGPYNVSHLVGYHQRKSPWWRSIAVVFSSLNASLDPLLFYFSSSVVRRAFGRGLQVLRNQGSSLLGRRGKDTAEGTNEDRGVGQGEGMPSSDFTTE", "test": "Agonist activity at human FFA2 receptor by FLIPR assay", "procedure,_shortened": "(§5)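 Human FFA2 or FFA3 agonism tested in FLIPR-based full-curve functional assays. EC50 (nM) and max response (%) reported.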"}, "Mus musculus [7]": {"tested_on": "Mus musculus", "test": "Antidiabetic activity in db/db mouse assessed as plasma glucose level at 100 mg/kg, po bid after 2 weeks (reference value: 276 mg/dl)", "format": "functional", "procedure,_shortened": "as §2"}, "[8]": {"test": "AUC in C57BL/6J mouse at 10 mg/kg, po", "format": "ADME, organism-based", "conditions": "in vivo", "procedure,_shortened": "as §3"}, "[9]": {"test": "Half life in C57BL/6J mouse at 10 mg/kg, po", "format": "ADME, organism-based", "conditions": "in vivo"}, "[10]": {"test": "AUC in C57BL/6J mouse at 4.2 mg/kg, iv", "format": "ADME, organism-based", "conditions": "in vivo", "procedure,_shortened": "as §4"}, "[11]": {"molecular_target": "T3, Free fatty acid receptor 4 (Homo sapiens) (UniProt Q5NUL3)", "T3 sequence (whole entry)": "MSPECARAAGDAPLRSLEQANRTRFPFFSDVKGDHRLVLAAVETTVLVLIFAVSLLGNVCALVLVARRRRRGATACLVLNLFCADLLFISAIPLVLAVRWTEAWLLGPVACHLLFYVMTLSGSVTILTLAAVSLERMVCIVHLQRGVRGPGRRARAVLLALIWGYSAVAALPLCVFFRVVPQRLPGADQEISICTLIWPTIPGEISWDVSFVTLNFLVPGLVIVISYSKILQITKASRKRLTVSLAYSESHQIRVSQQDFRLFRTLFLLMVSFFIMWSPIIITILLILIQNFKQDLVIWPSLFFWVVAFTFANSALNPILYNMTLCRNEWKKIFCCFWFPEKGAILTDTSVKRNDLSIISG", "test": "Agonist activity at human FFA4 receptor expressed in human U2OS cells co-expressing Galpha16 assessed as calcium mobilization by Fluo-4 dye based FLIPR assay relative to GSK137647A", "format": "functional, cell-based", "procedure,_shortened": "as §1"}, "Rattus norvegicus [12]": {"tested_on": "Rattus norvegicus", "test": "Antidiabetic activity in ZDF rat assessed as plasma glucose level at 10 mg/kg bid for 14 days (reference value: 192 mg/dl)", "format": "functional"}, "[13]": {"molecular_target": "Free fatty acid receptor 1 (Mus musculus, UniProt Q76JU9)", "sequence (Q76JU9 whole entry)": "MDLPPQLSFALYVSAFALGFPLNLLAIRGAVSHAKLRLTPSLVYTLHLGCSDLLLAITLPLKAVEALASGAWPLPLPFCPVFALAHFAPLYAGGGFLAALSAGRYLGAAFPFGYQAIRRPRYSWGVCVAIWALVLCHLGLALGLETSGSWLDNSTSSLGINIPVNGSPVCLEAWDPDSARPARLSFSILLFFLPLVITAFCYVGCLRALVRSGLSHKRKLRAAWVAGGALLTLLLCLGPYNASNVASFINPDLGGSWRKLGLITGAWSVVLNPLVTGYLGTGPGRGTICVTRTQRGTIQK", "test": "Agonist activity at mouse FFA1 receptor"}, "[14]": {"molecular_target": "T4, Free fatty acid receptor 4 (Mus musculus, UniProt Q7TMA4)", "T4 sequence (Q7TMA4 whole entry)": "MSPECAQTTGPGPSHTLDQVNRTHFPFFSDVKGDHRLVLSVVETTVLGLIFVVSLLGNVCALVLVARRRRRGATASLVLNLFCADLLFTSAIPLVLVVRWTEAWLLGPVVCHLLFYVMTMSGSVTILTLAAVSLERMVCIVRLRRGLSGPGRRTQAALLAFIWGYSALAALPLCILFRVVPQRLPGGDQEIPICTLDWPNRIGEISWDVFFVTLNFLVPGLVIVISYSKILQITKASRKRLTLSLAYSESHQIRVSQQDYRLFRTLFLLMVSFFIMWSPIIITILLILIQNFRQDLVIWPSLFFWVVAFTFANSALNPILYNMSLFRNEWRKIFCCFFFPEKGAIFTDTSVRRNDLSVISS", "test": "Agonist activity at mouse FFA4 receptor"}, "[15]": {"molecular_target": "T5, Free fatty acid receptor 4 (Homo sapiens, UniProt Q5NUL3)", "T5 sequence (Q5NUL3 whole entry)": "T3 sequence (whole entry)", "test": "Agonist activity at human FFA4 receptor expressed in human U2OS cells co-expressing Galpha16 assessed as calcium mobilization by Fluo-4 dye based FLIPR assay", "format": "functional, cell-based", "procedure,_shortened": "as §1"}, "Mus musculus [16]": {"organism": "Mus musculus", "test": "Selectivity ratio of EC50 for mouse FFA1 receptor to EC50 for mouse FFA4 receptor"}, "[17]": {"molecular_target": "T1, Free fatty acid receptor 1", "test": "Agonist activity at human FFA1 receptor expressed in human U2OS cells co-expressing Galpha16 assessed as calcium mobilization by Fluo-4 dye based FLIPR assay relative to GSK137647A", "format": "functional, cell-based", "procedure,_shortened": "as §1"}, "[18]": {"test": "Protein binding in human plasma", "format": "ADME, cell-free", "conditions": "read-out: PPB"}, "[19]": {"test": "Cmax in C57BL/6J mouse at 10 mg/kg, po", "format": "ADME, organism-based", "set-up": "dose 10 mg/kg, route oral", "conditions": "in vivo", "procedure,_shortened": "as §3"}, "[20]": {"molecular_target": "T6, Free fatty acid receptor 2 (Homo sapiens) (UniProt O15552)", "T6 sequence (whole entry)": "T2 sequence (O15552 whole entry)", "test": "Agonist activity at human FFA2 receptor by FLIPR assay relative to control", "procedure,_shortened": "as §5"}, "[21]": {"molecular_target": "T7, Free fatty acid receptor 4 (Rattus norvegicus) (UniProt Q2AC31)", "T7 sequence (whole entry)": "T4 sequence (Q7TMA4 whole entry) with H15R, L17P, V42L, A66V, A75V, N328S, D348E, V351I, S361T", "test": "Agonist activity at rat FFA4 receptor relative to control"}, "Homo sapiens": {"organism": "Homo sapiens", "test": "Selectivity ratio of EC50 for human FFA1 receptor expressed in human U2OS cells co-expressing Galpha16 to EC50 for human FFA4 receptor expressed in human U2OS cells co-expressing Galpha16", "format": "cell-based"}, "[22]": {"molecular_target": "Free fatty acid receptor 1 (Rattus norvegicus, UniProt Q8K3T4)", "sequence (Q8K3T4 whole entry)": "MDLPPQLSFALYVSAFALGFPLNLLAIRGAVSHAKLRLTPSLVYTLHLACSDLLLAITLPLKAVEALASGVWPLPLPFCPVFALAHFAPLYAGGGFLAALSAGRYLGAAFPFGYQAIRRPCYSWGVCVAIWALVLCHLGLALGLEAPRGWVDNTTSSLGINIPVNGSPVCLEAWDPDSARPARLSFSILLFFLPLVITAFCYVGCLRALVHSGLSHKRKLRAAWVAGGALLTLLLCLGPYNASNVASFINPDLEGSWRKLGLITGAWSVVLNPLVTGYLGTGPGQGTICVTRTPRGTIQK", "test": "Agonist activity at rat FFA1 receptor"}, "Rattus norvegicus [23]": {"tested_on": "Rattus norvegicus", "test": "Antidiabetic activity in ZDF rat assessed as plasma glucose level at 100 mg/kg bid for 14 days (reference value: 192 mg/dl)", "format": "functional"}, "[24]": {"molecular_target": "T8, Free fatty acid receptor 4 (Rattus norvegicus, UniProt Q2AC31)", "T8 sequence (Q2AC31 whole entry)": "T4 sequence (Q7TMA4 whole entry) with H15R, L17P, V42L, A66V, A75V, N328S, D348E, V351I, S361T", "test": "Agonist activity at rat FFA4 receptor"}, "[25]": {"molecular_target": "T9, Free fatty acid receptor 3 (Homo sapiens, UniProt O14843)", "T9 sequence (O14843 whole entry)": "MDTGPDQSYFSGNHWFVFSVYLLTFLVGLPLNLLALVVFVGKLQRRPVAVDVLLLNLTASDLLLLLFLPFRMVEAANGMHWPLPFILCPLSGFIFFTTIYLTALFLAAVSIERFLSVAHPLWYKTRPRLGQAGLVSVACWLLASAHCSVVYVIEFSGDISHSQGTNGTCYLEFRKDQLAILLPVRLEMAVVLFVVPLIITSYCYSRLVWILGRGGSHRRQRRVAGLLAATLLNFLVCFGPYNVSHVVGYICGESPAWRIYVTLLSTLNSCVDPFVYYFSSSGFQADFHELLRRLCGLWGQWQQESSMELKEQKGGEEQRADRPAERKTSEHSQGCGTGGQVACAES", "test": "Agonist activity at human FFA3 receptor by FLIPR assay", "procedure,_shortened": "as §5"}, "[26]": {"molecular_target": "T10, Free fatty acid receptor 4 (Mus musculus) (UniProt Q7TMA4)", "T10 sequence (whole entry)": "T4 sequence (Q7TMA4 whole entry)", "test": "Agonist activity at mouse FFA4 receptor relative to control"}, "[27]": {"molecular_target": "Free fatty acid receptor 1 (Mus musculus) (UniProt Q76JU9)", "sequence (Q76JU9 whole entry)": "as the sequence (Q76JU9 whole entry) above", "test": "Agonist activity at mouse FFA1 receptor relative to control"}}, "note": "Positions count from the first letter of the chain named.", "data": [{"compound": "COc1ccc(C(F)(F)F)cc1COc1ccc(CCC(=O)O)cc1C", "values": [{"measurement": "Ratio EC50", "setting": "Rattus norvegicus [1]", "result": "> 85"}, {"measurement": "EC50", "setting": "[2]", "result": 11.8, "unit": "µM"}, {"measurement": "Activity", "setting": "Mus musculus [3]", "result": 1.6, "unit": "%"}, {"measurement": "bioavailability", "setting": "[4]", "result": 110, "unit": "%"}, {"measurement": "clearance", "setting": "[5]", "result": 20, "unit": "mL/min/kg"}, {"measurement": "EC50", "setting": "[6]", "result": 25.3, "unit": "µM"}, {"measurement": "Activity", "setting": "Mus musculus [7]", "result": 106, "unit": "mg/dL"}, {"measurement": "AUC", "setting": "[8]", "result": 9440, "unit": "ng·h/mL"}, {"measurement": "half-life", "setting": "[9]", "result": 1.7, "unit": "h"}, {"measurement": "AUC", "setting": "[10]", "result": 3620, "unit": "ng·h/mL"}, {"measurement": "%max", "setting": "[11]", "result": 124, "unit": "%"}, {"measurement": "Activity", "setting": "Rattus norvegicus [12]", "result": 151, "unit": "mg/dL"}, {"measurement": "EC50", "setting": "[13]", "result": 6.21, "unit": "µM"}, {"measurement": "EC50", "setting": "[14]", "result": 0.07, "unit": "µM"}, {"measurement": "EC50", "setting": "[15]", "result": 0.299, "unit": "µM"}, {"measurement": "Ratio EC50", "setting": "Mus musculus [16]", "result": "> 85"}, {"measurement": "%max", "setting": "[17]", "result": 105, "unit": "%"}, {"measurement": "fraction unbound", "setting": "[18]", "result": 0.001}, {"measurement": "Cmax", "setting": "[19]", "result": 6780, "unit": "ng/mL"}, {"measurement": "%max", "setting": "[20]", "result": 59, "unit": "%"}, {"measurement": "%max", "setting": "[21]", "result": 110, "unit": "%"}, {"measurement": "Ratio EC50", "setting": "Homo sapiens", "result": 40}, {"measurement": "EC50", "setting": "[22]", "result": "> 30", "unit": "µM"}, {"measurement": "Activity", "setting": "Rattus norvegicus [23]", "result": 139, "unit": "mg/dL"}, {"measurement": "EC50", "setting": "[24]", "result": 0.23, "unit": "µM"}, {"measurement": "EC50", "setting": "[25]", "result": "> 50", "unit": "µM"}, {"measurement": "%max", "setting": "[26]", "result": 108, "unit": "%"}, {"measurement": "%max", "setting": "[27]", "result": 83, "unit": "%"}]}]}
